Experimental data: ChEMBL document CHEMBL4196209, “Validation of Matrix Metalloproteinase-9 (MMP-9) as a Novel Target for Treatment of Diabetic Foot Ulcers in Humans and Discovery of a Potent and Selective Small-Molecule MMP-9 Inhibitor That Accelerates Healing” (J Med Chem, 2018)
Active and inactive are the calls of the source. No cut-off for these calls is given here.

Tests used:
[1] = target: T1, Interstitial collagenase (Homo sapiens) (UniProt P03956); assay: Inhibition of human recombinant MMP1 catalytic domain using Mca-Lys-Pro-Leu-Gly-Leu-Dpa-Ala-Arg-NH2 substrate
T1 sequence (whole entry): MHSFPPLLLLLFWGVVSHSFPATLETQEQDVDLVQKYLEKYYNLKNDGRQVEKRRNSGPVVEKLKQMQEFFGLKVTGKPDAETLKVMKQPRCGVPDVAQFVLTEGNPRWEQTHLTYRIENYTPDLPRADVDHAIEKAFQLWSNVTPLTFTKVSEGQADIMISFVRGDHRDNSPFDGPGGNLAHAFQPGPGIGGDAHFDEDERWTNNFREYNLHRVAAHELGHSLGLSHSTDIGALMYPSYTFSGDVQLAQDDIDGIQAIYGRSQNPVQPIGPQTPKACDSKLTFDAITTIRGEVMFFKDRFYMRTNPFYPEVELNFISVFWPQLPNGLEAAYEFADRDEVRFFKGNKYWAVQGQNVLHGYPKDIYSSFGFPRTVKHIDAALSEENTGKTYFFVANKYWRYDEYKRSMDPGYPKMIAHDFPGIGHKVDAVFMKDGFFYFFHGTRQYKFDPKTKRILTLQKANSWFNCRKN
Summary of the method: (§1)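 Fluorogenic continuous assay of recombinant enzymes; Mca-KPLGL-Dpa-AR-NH2 substrate for MMP-1, MMP-8, ADAM10; Mca-PLAQAV-Dpa-RSSSR-NH2 for ADAM9; MOCAc-PLGL-A2pr(Dnp)-AR-NH2 for MMP-2, MMP-9, MMP-14 with Km determined beforehand. Inhibitor stocks 10 mM in DMSO; duplicates, repeated three times; Ki for slow-binding inhibitors from koff/kon.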

Mus musculus [2] = assay: Induction of wound healing in db/db BKS.Cg-Dock7m+/+ Lepr db/J mouse model of full-thickness excision at 50 ug/wound/day for 7 days dosed topically 1 day after wound creation; type: functional, organism-based
Summary of the method: (§2)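 Female db/db mice (8 weeks, ~40 g) with 8 mm full-thickness dorsal excision wound, Tegaderm-covered; from day 1, 100 µL of 0.5 mg/mL aqueous solution (50 µg/wound/day) or water vehicle topically once daily for 14 days. Wounds measured days 0, 7, 10, 14; cryosections for H&E re-epithelialization and DQ-collagen in-situ zymography, n = 3/group/time point.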

[3] = AUC in C57BLKS/6J db/db mouse plasma at 2 mg/kg applied topically to wounds as single administration by UPLC-MRM analysis; type: ADME, organism-based; conditions: topical or ocular
Mus musculus [4] = assay: Reduction in NFkappaB p65 protein levels generation in db/db BKS.Cg-Dock7m+/+ Lepr db/J mouse model of full-thickness excision assessed as p65 AUC level at 50 ug/wound/day for 7 days dosed topically 1 day after wound creation by ELISA (reference value: 834 +/- 121 ug/mg.day); type: functional, organism-based
[5] = target: T1, Interstitial collagenase (Homo sapiens); assay: Inhibition of human recombinant MMP1 catalytic domain at 100 uM using Mca-Lys-Pro-Leu-Gly-Leu-Dpa-Ala-Arg-NH2 substrate; summary of the method: as §1
Mus musculus [6] = assay: Inhibition of MMP9 activity in db/db BKS.Cg-Dock7m+/+ Lepr db/J mouse model of full-thickness excision using DQ-gelatin substrate at 50 ug/wound/day for 14 days dosed topically 1 day after wound creation by in-situ zymography; type: functional, organism-based
Mus musculus [7] = assay: Reduction in ROS generation in db/db BKS.Cg-Dock7m+/+ Lepr db/J mouse model of full-thickness excision at 50 ug/wound/day for 7 days dosed topically 1 day after wound creation by L-012 dye based assay; type: functional, organism-based
Summary of the method: (§3)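 Wounded db/db mice dosed topically with 50 µg/wound/day or water vehicle; on days 1, 2, 3 and 7 post-wounding, anaesthetised with 2% isoflurane, injected ip with 200 µL L-012 (5 mg/mL in PBS), and bioluminescence imaged immediately at 5-min intervals; n = 3/group/time point.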

Mus musculus [8] = assay: Inhibition of MMP8 activity in db/db BKS.Cg-Dock7m+/+ Lepr db/J mouse model of full-thickness excision using DQ-collagen substrate at 50 ug/wound/day for 14 days dosed topically 1 day after wound creation by in-situ zymography; type: functional, organism-based; summary of the method: as §2
[9] = target: T2, Disintegrin and metalloproteinase domain-containing protein 10 (Homo sapiens) (UniProt O14672); assay: Inhibition of human recombinant ADAM10 at 100 uM using Mca-Lys-Pro-Leu-Gly-Leu-Dpa-Ala-Arg-NH2 substrate; summary of the method: as §1
T2 sequence (whole entry): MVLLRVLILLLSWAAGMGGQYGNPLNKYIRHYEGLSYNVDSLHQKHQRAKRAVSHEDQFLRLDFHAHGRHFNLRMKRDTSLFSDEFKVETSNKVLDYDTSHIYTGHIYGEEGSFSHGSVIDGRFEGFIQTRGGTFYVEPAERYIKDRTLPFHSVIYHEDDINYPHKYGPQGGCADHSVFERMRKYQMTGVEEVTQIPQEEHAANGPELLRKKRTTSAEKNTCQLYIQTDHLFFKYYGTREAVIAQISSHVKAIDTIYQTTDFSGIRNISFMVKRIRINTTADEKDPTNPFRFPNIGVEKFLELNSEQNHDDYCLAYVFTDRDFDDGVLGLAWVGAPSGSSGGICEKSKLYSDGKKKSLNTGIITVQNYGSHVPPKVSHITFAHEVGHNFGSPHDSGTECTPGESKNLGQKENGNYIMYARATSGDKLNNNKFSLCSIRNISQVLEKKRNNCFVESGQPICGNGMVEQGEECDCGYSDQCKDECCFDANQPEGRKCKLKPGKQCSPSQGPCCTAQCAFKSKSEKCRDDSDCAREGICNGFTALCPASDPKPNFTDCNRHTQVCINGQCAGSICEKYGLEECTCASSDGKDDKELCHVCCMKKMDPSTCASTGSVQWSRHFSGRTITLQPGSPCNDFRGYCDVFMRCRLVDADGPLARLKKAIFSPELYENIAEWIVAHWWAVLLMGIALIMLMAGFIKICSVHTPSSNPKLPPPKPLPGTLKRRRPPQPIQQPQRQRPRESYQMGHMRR

[10] = target: Matrix metalloproteinase-14 (Homo sapiens, UniProt P50281); assay: Slow binding inhibition of human recombinant MMP14 catalytic domain using MOCAc-Pro-Leu-Gly-Leu-A2pr(Dnp)-Ala-Arg-NH2 substrate; summary of the method: as §1
Mus musculus [11] = assay: Reduction in ROS generation in db/db BKS.Cg-Dock7m+/+ Lepr db/J mouse model of full-thickness excision at 50 ug/wound/day for 3 days dosed topically 1 day after wound creation by L-012 dye based assay; type: functional, organism-based; summary of the method: as §3
in vivo = conditions: C57BLKS/6J db/db, mouse, plasma, topical or ocular, 2 mg/kg
Salmonella typhimurium = assay: Mutagenicity in Salmonella typhimurium by Ames test; type: toxicity, organism-based; conditions: salmonella enterica subsp. enterica serovar typhimurium
[12] = target: Stromelysin-1 (Homo sapiens) (UniProt P08254); assay: Inhibition of human recombinant MMP3 catalytic domain at 100 uM using MOCAc-Arg-Pro-Lys-Pro-Val-Glu-Nva-Trp-Arg-Lys(Dnp)-NH2 substrate
Sequence of Stromelysin-1 (Homo sapiens) (P08254 100-477 limits assumed): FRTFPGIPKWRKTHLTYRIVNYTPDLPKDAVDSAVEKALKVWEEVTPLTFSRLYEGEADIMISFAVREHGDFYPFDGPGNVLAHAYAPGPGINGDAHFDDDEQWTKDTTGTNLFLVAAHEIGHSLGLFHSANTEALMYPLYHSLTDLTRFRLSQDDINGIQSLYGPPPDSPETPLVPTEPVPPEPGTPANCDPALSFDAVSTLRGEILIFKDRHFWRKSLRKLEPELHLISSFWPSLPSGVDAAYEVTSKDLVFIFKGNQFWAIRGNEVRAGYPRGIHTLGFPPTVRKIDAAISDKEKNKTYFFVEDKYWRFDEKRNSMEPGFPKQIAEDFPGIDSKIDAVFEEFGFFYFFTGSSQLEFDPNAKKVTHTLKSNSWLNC

[13] = target: T3, Matrilysin (Homo sapiens) (UniProt P09237); assay: Inhibition of human recombinant MMP7 at 100 uM using MOCAc-Pro-Leu-Gly-Leu-A2pr(Dnp)-Ala-Arg-NH2 substrate
T3 sequence (whole entry): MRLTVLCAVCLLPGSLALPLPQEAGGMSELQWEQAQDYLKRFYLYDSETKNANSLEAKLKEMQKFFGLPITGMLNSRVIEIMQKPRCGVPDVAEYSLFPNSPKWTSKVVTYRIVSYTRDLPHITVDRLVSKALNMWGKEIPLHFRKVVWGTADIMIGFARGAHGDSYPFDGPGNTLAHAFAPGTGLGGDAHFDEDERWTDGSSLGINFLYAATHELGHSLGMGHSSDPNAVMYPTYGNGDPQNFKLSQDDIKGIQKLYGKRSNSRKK

[14] = target: 72 kDa type IV collagenase (Homo sapiens, UniProt P08253); assay: Slow binding inhibition of human recombinant MMP2 using MOCAc-Pro-Leu-Gly-Leu-A2pr(Dnp)-Ala-Arg-NH2 substrate; summary of the method: as §1
Sequence of 72 kDa type IV collagenase (P08253 whole entry, the tested form may be a part): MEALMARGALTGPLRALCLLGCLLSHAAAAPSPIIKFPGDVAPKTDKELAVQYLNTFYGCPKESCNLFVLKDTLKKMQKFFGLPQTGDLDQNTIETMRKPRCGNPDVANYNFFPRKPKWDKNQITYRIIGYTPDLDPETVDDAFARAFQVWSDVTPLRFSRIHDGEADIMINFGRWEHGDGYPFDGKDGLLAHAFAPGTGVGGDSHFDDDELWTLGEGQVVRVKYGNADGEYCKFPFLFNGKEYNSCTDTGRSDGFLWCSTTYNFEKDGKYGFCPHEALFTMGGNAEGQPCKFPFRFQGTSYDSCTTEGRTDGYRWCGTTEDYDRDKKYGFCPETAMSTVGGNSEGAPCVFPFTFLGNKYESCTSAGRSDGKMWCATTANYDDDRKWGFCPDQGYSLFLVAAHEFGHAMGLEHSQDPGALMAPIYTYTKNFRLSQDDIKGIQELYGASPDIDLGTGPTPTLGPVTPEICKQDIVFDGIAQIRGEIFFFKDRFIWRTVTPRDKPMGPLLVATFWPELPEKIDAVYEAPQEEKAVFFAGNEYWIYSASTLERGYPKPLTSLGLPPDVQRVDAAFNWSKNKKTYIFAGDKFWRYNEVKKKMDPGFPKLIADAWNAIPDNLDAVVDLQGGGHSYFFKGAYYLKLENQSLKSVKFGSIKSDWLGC

[15] = target: T4, Disintegrin and metalloproteinase domain-containing protein 9 (Homo sapiens) (UniProt Q13443); assay: Inhibition of human recombinant ADAM9 at 100 uM using Mca-Pro-Leu-Ala-Gln-Ala-Val-Dpa-Arg-Ser-Ser-Ser-Arg-NH2 substrate; summary of the method: as §1
T4 sequence (whole entry): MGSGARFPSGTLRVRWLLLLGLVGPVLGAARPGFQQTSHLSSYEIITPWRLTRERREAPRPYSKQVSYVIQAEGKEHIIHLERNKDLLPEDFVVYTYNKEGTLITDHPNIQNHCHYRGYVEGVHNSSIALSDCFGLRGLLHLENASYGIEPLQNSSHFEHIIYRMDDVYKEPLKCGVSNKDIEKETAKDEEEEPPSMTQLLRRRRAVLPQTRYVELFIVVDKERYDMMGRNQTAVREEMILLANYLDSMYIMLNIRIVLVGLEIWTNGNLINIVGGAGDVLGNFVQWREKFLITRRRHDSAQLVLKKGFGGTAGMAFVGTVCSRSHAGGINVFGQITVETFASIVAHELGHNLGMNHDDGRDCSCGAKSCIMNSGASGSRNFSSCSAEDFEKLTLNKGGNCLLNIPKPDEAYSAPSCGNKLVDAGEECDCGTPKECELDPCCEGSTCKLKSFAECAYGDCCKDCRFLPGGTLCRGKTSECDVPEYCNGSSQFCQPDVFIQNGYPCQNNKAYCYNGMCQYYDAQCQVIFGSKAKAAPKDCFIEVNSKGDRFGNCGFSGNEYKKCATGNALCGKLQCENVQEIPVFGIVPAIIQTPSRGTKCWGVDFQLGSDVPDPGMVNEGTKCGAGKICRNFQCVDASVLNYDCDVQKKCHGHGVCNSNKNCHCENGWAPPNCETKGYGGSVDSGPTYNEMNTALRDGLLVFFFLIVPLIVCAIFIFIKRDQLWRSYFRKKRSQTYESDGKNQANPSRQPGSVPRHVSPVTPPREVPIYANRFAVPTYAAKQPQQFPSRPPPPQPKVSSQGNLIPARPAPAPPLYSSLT

Mus musculus [16] = assay: Reduction in NFkappaB p65 protein levels generation in db/db BKS.Cg-Dock7m+/+ Lepr db/J mouse model of full-thickness excision at 50 ug/wound/day for 2 days dosed topically 1 day after wound creation by ELISA; type: functional, organism-based
Mus musculus [17] = assay: Induction of wound healing in db/db BKS.Cg-Dock7m+/+ Lepr db/J mouse model of full-thickness excision at 50 ug/wound/day for 14 days dosed topically 1 day after wound creation; type: functional, organism-based; summary of the method: as §2
Mus musculus [18] = assay: Induction of wound healing in db/db BKS.Cg-Dock7m+/+ Lepr db/J mouse model of full-thickness excision assessed as increase in re-epithelialization at 50 ug/wound/day for 14 days dosed topically 1 day after wound creation by H and E staining; type: functional, organism-based; summary of the method: as §2
Mus musculus [19] = assay: Reduction in NFkappaB p65 protein levels generation in db/db BKS.Cg-Dock7m+/+ Lepr db/J mouse model of full-thickness excision at 50 ug/wound/day for 1 day dosed topically 1 day after wound creation by ELISA; type: functional, organism-based
[20] = AUC in C57BLKS/6J db/db mouse plasma at 2 mg/kg, iv dosed as single administration by UPLC-MRM analysis; type: ADME, organism-based
Mus musculus [21] = assay: Reduction in NFkappaB p65 protein levels generation in db/db BKS.Cg-Dock7m+/+ Lepr db/J mouse model of full-thickness excision at 50 ug/wound/day for 7 days dosed topically 1 day after wound creation by ELISA; type: functional, organism-based

Structure (SMILES) | inhibition [5] [%] | inhibition (Mus musculus [6]) | inhibition (Mus musculus [8]) | inhibition [9] [%] | Ki [10] [nM] | inhibition [12] [%] | inhibition [13] [%] | Ki [14] [nM] | inhibition [15] [%] | Activity (Mus musculus [17]) | Activity (Mus musculus [18]) | further results
O=S(=O)(CC1CS1)c1ccc(Oc2ccc(O)cc2)cc1 (stereo not drawn) | – | – | – | – | – | – | – | – | – | – | – | A0.5 [1]: Nottraceable
Cl.NCc1ccc(Oc2ccc(S(=O)(=O)C[C@H]3CS3)cc2)cc1 | 22 | Active | inactive | 13 | 119 | 37 | 20 | 127 | 41 | Active | Active | Activity (Mus musculus [2]): Active; AUC [3]: 0.0217 µM·h; AUC (Mus musculus [4]): 492 µg/mg/day; Activity (Mus musculus [7]): Active; Activity (Mus musculus [11]): Active; bioavailability (in vivo): 3.7%; Activity (Salmonella typhimurium): Non-Toxic; Activity (Mus musculus [16]): Active; Activity (Mus musculus [19]): Active; AUC [20]: 0.583 µM·h; Activity (Mus musculus [21]): Active
NCc1ccc(Oc2ccc(S(=O)(=O)CC3CS3)cc2)cc1 (racemic) | 4 | Active | Active | 14 | – | 23 | 1 | – | 31 | inactive | Active | –
NCc1ccc(Oc2ccc(S(=O)(=O)C[C@@H]3CS3)cc2)cc1 | 24 | Active | Active | 5 | 53 | 22 | 15 | 37 | 25 | inactive | Active | –
